Measurements taken from paper PMC11032538 (Alzheimer's & Dementia, 2024).

How the values were obtained:
p-tau species [1] = experiment: ^3H-UCB-J saturation binding in AD P1 fraction pre-blocked with tau PET ligands; set-up: species or system Human; details: 10 μM pre-blocking of frontal cortex AD P1 fraction
Method in brief: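 AD frontal cortex pooled P1 fraction was pre-blocked with 10 μM unlabeled tau PET ligand on ice for 1 h. It was then spun at 2800 rpm for 10–15 min at 4°C to remove free ligand and resuspended in binding buffer. Saturation binding used 0–40 nM ³H-UCB-J, 2 h at room temperature, with filtration and scintillation counting. Data are means ± SEM of three to four experiments in duplicate.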

SV2A [2] = target: T1, SV2A (Homo sapiens, UniProt Q7L0J3); format: binding; details: 1 mM levetiracetam; 5 nM ^3H-UCB-J; CN frontal cortex P2 (Figure S2)
p-tau species [3] = experiment: ^3H-UCB-J vs MK6240 competition binding in P1 fractions; set-up: species or system Human; details: 100 μM; CN and AD P1 fraction; 5 nM ^3H-UCB-J
Method in brief: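 Pooled frontal cortex P1 fractions (0.05 mg protein) from one control and one AD pool. These were incubated 2 h at room temperature with 5 nM ³H-UCB-J plus increasing unlabeled competitor (10⁻¹⁴ to 10⁻⁴) in Tris-HCl pH 7.4 binding buffer. Samples were filtered and counted by scintillation. Binding was expressed as % of total; IC₅₀ came from non-linear competitive-binding regression.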

SV2A [4] = target: T1, SV2A; details: AD middle frontal cortex; ref 34 Mikkelsen et al.; cited from earlier work
SV2A [5] = target: T1, SV2A; details: frontal cortex (middle frontal gyrus) autoradiography; ref 24 Metaxas et al.; cited from earlier work
tau = tau (Homo sapiens, UniProt P10636); experiment: ^3H-MK6240 vs UCB-J competition binding in P1 fractions; details: up to 10 μM UCB-J; CN and AD P1 fractions; 0.5 nM ^3H-MK6240
tau, sequence (P10636 623-758 limits assumed): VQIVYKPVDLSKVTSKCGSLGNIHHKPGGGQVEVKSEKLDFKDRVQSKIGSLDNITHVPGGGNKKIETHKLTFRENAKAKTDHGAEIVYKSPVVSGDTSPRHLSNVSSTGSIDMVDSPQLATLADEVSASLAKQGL

T1 sequence (Q7L0J3 whole entry): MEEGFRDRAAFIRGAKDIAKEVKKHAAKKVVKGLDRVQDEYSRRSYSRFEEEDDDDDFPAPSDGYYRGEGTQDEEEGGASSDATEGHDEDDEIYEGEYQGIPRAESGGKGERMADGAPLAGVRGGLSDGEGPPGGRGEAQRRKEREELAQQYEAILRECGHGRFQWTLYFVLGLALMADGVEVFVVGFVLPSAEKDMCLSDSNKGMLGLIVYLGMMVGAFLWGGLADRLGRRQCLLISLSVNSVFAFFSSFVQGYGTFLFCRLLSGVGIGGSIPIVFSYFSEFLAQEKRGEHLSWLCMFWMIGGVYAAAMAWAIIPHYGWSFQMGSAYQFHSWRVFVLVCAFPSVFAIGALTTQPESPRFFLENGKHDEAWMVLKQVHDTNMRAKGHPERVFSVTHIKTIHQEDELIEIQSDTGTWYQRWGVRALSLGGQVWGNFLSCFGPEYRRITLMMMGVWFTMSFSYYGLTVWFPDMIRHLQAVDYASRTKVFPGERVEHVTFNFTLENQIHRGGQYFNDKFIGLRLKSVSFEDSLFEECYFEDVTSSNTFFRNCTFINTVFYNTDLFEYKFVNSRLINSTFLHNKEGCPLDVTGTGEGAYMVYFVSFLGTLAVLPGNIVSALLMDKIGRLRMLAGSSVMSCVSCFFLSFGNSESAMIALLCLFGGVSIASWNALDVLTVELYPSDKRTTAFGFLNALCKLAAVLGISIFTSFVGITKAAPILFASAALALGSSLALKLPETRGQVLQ

Fc1ccc(-c2ccc3c(c2)[nH]c2ccncc23)cn1 [AV-1451]
reduction in ^3H-UCB-J binding compared to unblocked AD P1 fractions (p-tau species [1]): ≈ 22%

CC[C@@H](C(N)=O)N1CCCC1=O [Levetiracetam]
displacement of ^3H-UCB-J binding compared with 1 μM UCB-J (SV2A [2]): same displacement

Nc1c(F)ccc2cnc(-n3ccc4ccncc43)cc12 [MK6240]
reduction in ^3H-UCB-J binding compared to unblocked AD P1 fractions (p-tau species [1]): ≈ 22%
displacement of ^3H-UCB-J binding (p-tau species [3]): ≈ 38%

Cc1cnccc1CN1C[C@@H](c2cc(F)c(F)c(F)c2)CC1=O [UCB-J]
reduction in UCB-J binding in AD compared to CN (SV2A [4]): 19%
difference in UCB-J binding between AD and CN cases (SV2A [5]): no difference
displacement of ^3H-MK6240 binding (tau): no displacement
